Experimental data taken from article PMC3085808 (Nutrition Research and Practice, 2011).

Tests used:
[1] = system: glycosidases from the viscera of the turban shell Turbo cornutus; details: cited from earlier work
[2] = target: T1, angiotensin I-converting enzyme (ACE) (Oryctolagus cuniculus, UniProt P12822); test: ACE inhibition pattern by Lineweaver-Burk plots; assay type: biochemical; details: substrate HHL
T1 sequence (P12822 34-1310): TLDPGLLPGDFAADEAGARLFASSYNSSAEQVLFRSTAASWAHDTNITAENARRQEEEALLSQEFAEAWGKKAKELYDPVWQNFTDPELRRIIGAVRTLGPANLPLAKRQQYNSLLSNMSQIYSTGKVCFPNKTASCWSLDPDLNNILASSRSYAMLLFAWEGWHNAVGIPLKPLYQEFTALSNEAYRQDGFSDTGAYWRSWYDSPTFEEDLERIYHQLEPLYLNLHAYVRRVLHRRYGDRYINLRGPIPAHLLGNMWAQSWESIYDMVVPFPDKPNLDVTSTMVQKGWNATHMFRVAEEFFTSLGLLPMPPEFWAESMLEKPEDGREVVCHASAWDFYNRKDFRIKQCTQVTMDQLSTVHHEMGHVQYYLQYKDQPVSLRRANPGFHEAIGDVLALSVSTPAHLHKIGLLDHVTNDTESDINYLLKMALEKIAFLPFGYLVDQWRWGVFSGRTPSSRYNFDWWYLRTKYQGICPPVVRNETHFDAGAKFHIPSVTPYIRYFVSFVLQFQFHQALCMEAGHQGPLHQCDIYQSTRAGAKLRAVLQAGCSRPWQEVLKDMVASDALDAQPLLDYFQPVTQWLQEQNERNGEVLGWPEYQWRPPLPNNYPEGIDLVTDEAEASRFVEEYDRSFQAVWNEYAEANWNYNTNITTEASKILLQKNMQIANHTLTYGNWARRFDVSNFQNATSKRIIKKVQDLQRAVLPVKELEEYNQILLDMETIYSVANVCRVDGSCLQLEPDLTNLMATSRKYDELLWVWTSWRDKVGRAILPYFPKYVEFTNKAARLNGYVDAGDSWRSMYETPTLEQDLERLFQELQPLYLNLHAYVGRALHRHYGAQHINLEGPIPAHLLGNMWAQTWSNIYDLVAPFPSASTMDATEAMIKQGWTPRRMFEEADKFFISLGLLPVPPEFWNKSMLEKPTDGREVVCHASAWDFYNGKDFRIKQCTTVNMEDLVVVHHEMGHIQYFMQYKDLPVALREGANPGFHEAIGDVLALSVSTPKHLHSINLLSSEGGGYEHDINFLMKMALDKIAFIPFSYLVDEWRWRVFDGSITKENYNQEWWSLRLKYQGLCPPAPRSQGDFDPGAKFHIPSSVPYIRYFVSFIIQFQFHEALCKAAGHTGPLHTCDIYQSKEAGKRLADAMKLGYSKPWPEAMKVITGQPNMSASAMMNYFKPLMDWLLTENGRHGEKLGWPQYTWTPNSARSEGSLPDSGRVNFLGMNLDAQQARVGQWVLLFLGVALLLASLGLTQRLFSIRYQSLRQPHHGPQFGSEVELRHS
Summary of the method: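 ACE kept constant while test compound (in 0.1% DMSO) and HHL substrate were both varied. Enzyme and compound were pre-incubated 10 min at 37℃, then HHL in 50 mM sodium borate with 500 mM NaCl, pH 8.3, was added for 60 min at 37℃. Stopped with 1 M HCl; hippuric acid extracted into ethyl acetate, dried, redissolved in water, A228. 0.1% DMSO control. Lineweaver-Burk plots, mean ± SD of three determinations.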

EAhy926 cells [3] = test: Nitric oxide; assay type: cell-based, human; details: 24 h, P < 0.05
Summary of the method: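 EAhy926 cells at 1.5 × 10^5 cells/well were treated 24 h with a range of test compound concentrations in 0.1% DMSO, with 0.1% DMSO as control. Supernatant nitrite: supernatant mixed 1:1 with Griess reagent (0.1% N-(1-naphthyl)-ethylenediamine, 1% sulfanilamide in 5% phosphoric acid), 10 min at room temperature, A550 against a sodium nitrite standard curve. Mean ± SD of three determinations; one-way ANOVA with Duncan's test, P < 0.05.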

EAhy926 cells [4] = test: Cell viability, MTT assay; assay type: cell-based, human
Summary of the method: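 EAhy926 cells grown in DMEM with 10% heat-inactivated calf serum, penicillin and streptomycin at 37℃, 5% CO2. Seeded at 1.0 × 10^5 cells/ml, held 16 h, then exposed 24 h to a range of test compound concentrations in 0.1% DMSO. MTT (2 mg/ml stock) added for 4 h; formazan dissolved in DMSO, A540. Viability as % of 0.1% DMSO control; mean ± SD of three determinations.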

## Oc1cc(O)cc(Oc2c(O)cc(O)c3c2Oc2c(O)cc(Oc4c(O)cc(Oc5c(O)cc(O)c6c5Oc5c(O)cc(O)cc5O6)cc4O)cc2O3)c1 [Dieckol, dieckol]
[1]
  Glycosidase inhibition mode: non-competitive inhibitor
[2]
  ACE inhibition mode: non-competitive inhibitor
EAhy926 cells [3]
  Concentrations with inducible effect on the production of NO: higher than 0.27 mM
EAhy926 cells [4]
  Cytotoxic effect: no cytotoxic effect
EAhy926 cells [4]; 24 h, all of the concentrations used
  Survival rate of cells: higher than 95%
